Activity calls are given as the source filed them. The calls are words filed in the database; no cut-off is given here. Non-standard residues stand in square brackets, D forms with d. Residues, ends and D or L forms follow the SMILES beside them. Bip = N[C@@H](Cc1ccc(-c2ccccc2)cc1)C(=O)O; dPhe(4-I) = N[C@H](Cc1ccc(I)cc1)C(=O)O; 2Nal = N[C@@H](Cc1ccc2ccccc2c1)C(=O)O
What was measured:
[1] = target: Melanocortin receptor 4 (Mus musculus) (UniProt P56450); experiment: Antagonist activity at mouse MC4R expressed in HEK293 cells assessed as inhibition of NDP-MSH induced-cAMP accumulation up to 10 uM after 2 hrs by alpha screen assay; format: functional, cell-based
In short: (§1)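 mouse MC3R or MC4R in stably transfected HEK293 cells, AlphaScreen cAMP assay (IBMX stimulation buffer, 2 h RT incubation, then 2 h with donor-bead lysis mix). […] Run in triplicate.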

Melanocortin receptor 4 [2] = target: T1, Melanocortin receptor 4 (Mus musculus, UniProt P56450); experiment: Agonist activity at mouse MC4R expressed in HEK293 cells assessed as induction of cAMP accumulation at 100 uM after 2 hrs by alpha screen assay relative to NDP-MSH; format: cell-based
In short: (§2)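 HEK293 stably expressing mouse MC1R/MC3R/MC4R/MC5R (pCDNA3). Cells in stimulation buffer (HBSS, 0.5 mM IBMX, 5 mM HEPES, 0.1% BSA, pH 7.4) at 1000 cells/μL with anti-cAMP acceptor beads. Ligand given 10−4 to 10−10 M (or 10−6 to 10−12 M) for 2 h at RT in the dark, then donor beads/biotin-cAMP lysis mix for 2 h. AlphaScreen cAMP read-out, normalized to 10−6 M NDP-MSH as 100%.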

[3] = target: Melanocortin receptor 3 (Mus musculus) (UniProt P33033); experiment: Agonist activity at mouse MC3R expressed in HEK293 cells assessed as induction of cAMP accumulation at 100 uM after 2 hrs by alpha screen assay relative to NDP-MSH; format: functional, cell-based; in short: as §2
[4] = target: Melanocyte-stimulating hormone receptor (Mus musculus) (UniProt Q01727); experiment: Agonist activity at mouse MC1R expressed in HEK293 cells assessed as induction of cAMP accumulation at 100 uM after 2 hrs by alpha screen assay relative to NDP-MSH; format: functional, cell-based; in short: as §2
[5] = target: Melanocortin receptor 3 (Mus musculus) (UniProt P33033); experiment: Antagonist activity at mouse MC3R expressed in HEK293 cells assessed as inhibition of NDP-MSH induced-cAMP accumulation up to 10 uM after 2 hrs by alpha screen assay; format: functional, cell-based; in short: as §1
[6] = target: Melanocortin receptor 5 (Mus musculus) (UniProt P41149); experiment: Agonist activity at mouse MC5R expressed in HEK293 cells assessed as induction of cAMP accumulation at 100 uM after 2 hrs by alpha screen assay relative to NDP-MSH; format: functional, cell-based; in short: as §2
Melanocortin receptor 4 [7] = target: T1, Melanocortin receptor 4; experiment: Agonist activity at mouse MC4R expressed in HEK293 cells assessed as induction of cAMP accumulation up to 100 uM after 2 hrs by alpha screen assay relative to NDP-MSH; format: cell-based; settings: read-out: Activity
Melanocortin receptor 4 [8] = target: T1, Melanocortin receptor 4; experiment: Agonist activity at mouse MC4R expressed in HEK293 cells assessed as induction of cAMP accumulation after 2 hrs by alpha screen assay; format: cell-based
[9] = target: Melanocyte-stimulating hormone receptor (Mus musculus) (UniProt Q01727); experiment: Agonist activity at mouse MC1R expressed in HEK293 cells assessed as induction of cAMP accumulation up to 100 uM after 2 hrs by alpha screen assay relative to NDP-MSH; format: functional, cell-based; in short: as §2
[10] = target: Melanocortin receptor 5 (Mus musculus) (UniProt P41149); experiment: Agonist activity at mouse MC5R expressed in HEK293 cells assessed as induction of cAMP accumulation up to 100 uM after 2 hrs by alpha screen assay relative to NDP-MSH; format: functional, cell-based; in short: as §2
[11] = target: Melanocortin receptor 3 (Mus musculus) (UniProt P33033); experiment: Agonist activity at mouse MC3R expressed in HEK293 cells assessed as induction of cAMP accumulation up to 100 uM after 2 hrs by alpha screen assay relative to NDP-MSH; format: functional, cell-based; in short: as §2
Melanocortin receptor 4 [12] = target: T2, Melanocortin receptor 4 (Homo sapiens, UniProt P32245); experiment: Agonist activity at human MC4R expressed in CHO cells assessed as induction of cAMP activation after 45 mins relative to alpha MSH; format: cell-based; settings: 0.75 h
Melanocortin receptor 4 [13] = target: T2, Melanocortin receptor 4; experiment: Antagonist activity at human MC4R expressed in CHO cells assessed as inhibition of aplha MSH-induced cAMP activation after 45 mins; format: functional, cell-based
[14] = target: Melanocortin receptor 3 (Homo sapiens) (UniProt P41968); experiment: Binding affinity to human MC3R expressed in CHO cells assessed by radioligand displacement
Melanocortin receptor 4 [15] = target: T2, Melanocortin receptor 4; experiment: Agonist activity at human MC4R expressed in CHO cells assessed as induction of cAMP activation after 45 mins; format: cell-based; settings: 0.75 h

T2 sequence (P32245 whole entry): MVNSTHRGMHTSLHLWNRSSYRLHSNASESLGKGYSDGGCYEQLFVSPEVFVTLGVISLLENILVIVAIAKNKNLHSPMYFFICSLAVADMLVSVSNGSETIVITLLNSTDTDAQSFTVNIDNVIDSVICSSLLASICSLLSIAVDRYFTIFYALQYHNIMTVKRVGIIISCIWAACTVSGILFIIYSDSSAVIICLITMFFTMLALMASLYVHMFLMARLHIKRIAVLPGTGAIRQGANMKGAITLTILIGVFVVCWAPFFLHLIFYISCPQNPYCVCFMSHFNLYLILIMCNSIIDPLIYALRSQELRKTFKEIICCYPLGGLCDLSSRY
Sequence of Melanocortin receptor 3 (Mus musculus) (P33033 whole entry): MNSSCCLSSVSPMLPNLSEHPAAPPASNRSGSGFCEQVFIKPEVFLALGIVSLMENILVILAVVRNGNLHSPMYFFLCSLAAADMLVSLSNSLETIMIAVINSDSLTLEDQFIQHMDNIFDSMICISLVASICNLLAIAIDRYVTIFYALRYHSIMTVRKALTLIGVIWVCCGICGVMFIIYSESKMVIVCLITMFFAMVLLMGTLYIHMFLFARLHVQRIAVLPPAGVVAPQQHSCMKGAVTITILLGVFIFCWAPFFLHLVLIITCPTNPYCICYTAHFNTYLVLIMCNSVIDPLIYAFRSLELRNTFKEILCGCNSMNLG
T1 sequence (P56450 whole entry): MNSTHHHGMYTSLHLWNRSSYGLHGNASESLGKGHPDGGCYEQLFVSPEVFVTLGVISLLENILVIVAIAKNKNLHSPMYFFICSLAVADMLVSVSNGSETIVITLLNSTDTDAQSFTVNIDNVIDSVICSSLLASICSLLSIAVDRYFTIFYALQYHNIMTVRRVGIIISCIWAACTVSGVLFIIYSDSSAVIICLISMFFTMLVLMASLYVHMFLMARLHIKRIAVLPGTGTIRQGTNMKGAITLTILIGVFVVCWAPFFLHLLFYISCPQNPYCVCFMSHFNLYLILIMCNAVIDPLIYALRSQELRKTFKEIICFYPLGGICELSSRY
Sequence of Melanocortin receptor 4 (Mus musculus) (P56450 whole entry): as above
Sequence of Melanocortin receptor 5 (Mus musculus) (P41149 whole entry): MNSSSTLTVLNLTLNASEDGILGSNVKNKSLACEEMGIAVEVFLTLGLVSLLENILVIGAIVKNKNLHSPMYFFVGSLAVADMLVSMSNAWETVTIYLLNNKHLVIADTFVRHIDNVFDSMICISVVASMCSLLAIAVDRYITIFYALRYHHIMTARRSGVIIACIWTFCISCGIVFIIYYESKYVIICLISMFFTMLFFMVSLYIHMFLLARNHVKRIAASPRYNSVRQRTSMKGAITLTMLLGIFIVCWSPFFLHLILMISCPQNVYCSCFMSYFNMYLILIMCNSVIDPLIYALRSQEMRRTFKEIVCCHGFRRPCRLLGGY
Sequence of Melanocyte-stimulating hormone receptor (Mus musculus) (Q01727 whole entry, looked up): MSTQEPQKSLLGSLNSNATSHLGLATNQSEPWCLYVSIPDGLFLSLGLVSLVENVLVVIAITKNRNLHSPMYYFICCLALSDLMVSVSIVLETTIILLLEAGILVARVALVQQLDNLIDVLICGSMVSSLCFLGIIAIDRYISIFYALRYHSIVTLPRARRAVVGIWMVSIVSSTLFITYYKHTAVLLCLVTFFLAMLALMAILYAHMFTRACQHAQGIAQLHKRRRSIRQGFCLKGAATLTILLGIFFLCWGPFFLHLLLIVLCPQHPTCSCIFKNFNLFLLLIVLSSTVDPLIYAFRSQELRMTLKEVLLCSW
Sequence of Melanocortin receptor 3 (Homo sapiens) (P41968 whole entry): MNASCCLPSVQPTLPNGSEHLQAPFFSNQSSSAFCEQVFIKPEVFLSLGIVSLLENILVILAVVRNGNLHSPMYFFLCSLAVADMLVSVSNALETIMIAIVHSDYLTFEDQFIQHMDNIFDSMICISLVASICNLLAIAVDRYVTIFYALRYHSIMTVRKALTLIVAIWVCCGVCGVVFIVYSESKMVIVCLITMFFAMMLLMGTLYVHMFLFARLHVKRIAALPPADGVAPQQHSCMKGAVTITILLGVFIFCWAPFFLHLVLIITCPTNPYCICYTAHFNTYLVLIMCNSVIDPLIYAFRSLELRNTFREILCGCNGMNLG

`CC(=O)N[C@@H](Cc1csc2ccccc12)C(=O)N[C@@H](CCCNC(=N)N)C(=O)N[C@H](Cc1ccc(I)cc1)C(=O)N[C@H](Cc1ccc2ccccc2c1)C(N)=O` was tested, and the inhibition [1] was “inactive”, the Activity (Melanocortin receptor 4 [2]) was 38% and the Activity [3] was 34%. For the same molecule, the Activity [4] was 36%, the inhibition [5] was “inactive” and the Activity [6] was 41%.
In the case of `CC(=O)N[C@@H](Cc1ccc2ccccc2c1)C(=O)N[C@@H](CCCNC(=N)N)C(=O)N[C@H](Cc1ccc(I)cc1)C(=O)N[C@@H](Cc1ccc2ccccc2c1)C(N)=O` (Ac-[2Nal]R[dPhe(4-I)][2Nal]-NH2), the inhibition [1] is reported as “inactive”, the Emax (Melanocortin receptor 4 [7]) is reported as less than 20% and the Activity [3] is reported as 39%. The inhibition [5] was “inactive”.
For `CC(=O)N[C@@H](CCCNC(=N)N)C(=O)N[C@@H](CCCNC(=N)N)C(=O)N[C@H](Cc1ccc(I)cc1)C(=O)N[C@H](Cc1ccc2ccccc2c1)C(N)=O`, the Emax (Melanocortin receptor 4 [7]) was less than 20% and the EC50 (Melanocortin receptor 4 [8]) was greater than 100 µM.
In the case of `CC(=O)N[C@@H](Cc1ccc(-c2ccccc2)cc1)C(=O)N[C@@H](CCCNC(=N)N)C(=O)N[C@H](Cc1ccc(I)cc1)C(=O)N[C@@H](Cc1ccc(-c2ccccc2)cc1)C(N)=O` (Ac-[Bip]R[dPhe(4-I)][Bip]-NH2), the inhibition [1] is reported as “inactive”, the Activity [9] is reported as less than 20% and the Activity [10] is reported as less than 20%. For the same molecule, the Activity [11] was less than 20% and the inhibition [5] was “inactive”.
In the case of `N=C(N)NCCC[C@H](NC(=O)[C@@H](Cc1ccc(I)cc1)NC(=O)[C@@H]1Cc2ccccc2CN1)C(=O)N[C@@H](Cc1c[nH]c2ccccc12)C(N)=O`, the Emax (Melanocortin receptor 4 [12]) is reported as greater than 35%, the Ki (Melanocortin receptor 4 [13]) is reported as 0.79 nM and the Kb (Melanocortin receptor 4 [13]; read-out: pA2 (converted)) is reported as 0.794 nM. For the same molecule, the IC50 [14] was 75 nM and the Activity (Melanocortin receptor 4 [15]) was 0.3 nM.
